Screens as filed in PubChem.
Hits are enriched below; roughly 2.3% of the tested compounds scored in any of these assays.
TRPC4 agonist = activators of mouse TRPC4 channel, primary screen, Fluo4 calcium, HEK293 TRPC4beta/mu-opioid cells; Short transient receptor potential channel 4 (Mus musculus), Q9QUQ5; Fluo4 calcium fluorescence; stronger effect = higher value; B-score at 10 µM; hit rate 0.49% among 310,000; AID 2237, 2010;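 active means B-score above 5 SD of library B-scores, and initial fluorescence ratio not above library mean plus 5 SD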;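 further: positive B-score marks a calcium rise read as TRPC4 activation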
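system = HEK293 cells stably co-expressing mouse TRPC4beta and mu-opioid receptor | schedule = Fluo4 dye loading 45 min at room temperature, 110 s recording | measure = B-scored integrated calcium fluorescence ratio | signal = Fluo4 calcium-sensitive dye fluorescence, kinetic, 1 Hz baseline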
TRPC4 inh = inhibitors of mouse TRPC4 channel, primary screen, Fluo4 calcium, HEK293 TRPC4beta/mu-opioid cells; B-score at 10 µM; hit rate 0.39% among 300,000; DAMGO-evoked Fluo4 calcium flux; stronger effect = lower value;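 active means B-score over 3 SD under the library average, no early fluorescence shift, positive overall ratio signal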
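Assay system: Stable TRPC4beta/mu-opioid receptor HEK293 cells | Reagent: DAMGO in two steps, submaximal then maximal | Compound dosing: Single concentration per test compound | Signal: Fluo4 Ca2+ flux fluorescence | Evaluation: Per-well B score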
TRPC6 inh = mouse TRPC6 channel inhibitors, primary screen, cell-based, HEK293, membrane potential dye | ACh-evoked depolarization; stronger effect = lower value | B-score at 10 µM | hit rate 1.1% among 310,000;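 active means B-score under library mean minus 3 SD, initial fluorescence not abnormally high, positive integrated signal ratio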;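 further: B-score derived from integrated fluorescence ratio over the kinetic read; more negative B-score means stronger inhibition of depolarization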
Target sequence (Q61143 whole entry, looked up): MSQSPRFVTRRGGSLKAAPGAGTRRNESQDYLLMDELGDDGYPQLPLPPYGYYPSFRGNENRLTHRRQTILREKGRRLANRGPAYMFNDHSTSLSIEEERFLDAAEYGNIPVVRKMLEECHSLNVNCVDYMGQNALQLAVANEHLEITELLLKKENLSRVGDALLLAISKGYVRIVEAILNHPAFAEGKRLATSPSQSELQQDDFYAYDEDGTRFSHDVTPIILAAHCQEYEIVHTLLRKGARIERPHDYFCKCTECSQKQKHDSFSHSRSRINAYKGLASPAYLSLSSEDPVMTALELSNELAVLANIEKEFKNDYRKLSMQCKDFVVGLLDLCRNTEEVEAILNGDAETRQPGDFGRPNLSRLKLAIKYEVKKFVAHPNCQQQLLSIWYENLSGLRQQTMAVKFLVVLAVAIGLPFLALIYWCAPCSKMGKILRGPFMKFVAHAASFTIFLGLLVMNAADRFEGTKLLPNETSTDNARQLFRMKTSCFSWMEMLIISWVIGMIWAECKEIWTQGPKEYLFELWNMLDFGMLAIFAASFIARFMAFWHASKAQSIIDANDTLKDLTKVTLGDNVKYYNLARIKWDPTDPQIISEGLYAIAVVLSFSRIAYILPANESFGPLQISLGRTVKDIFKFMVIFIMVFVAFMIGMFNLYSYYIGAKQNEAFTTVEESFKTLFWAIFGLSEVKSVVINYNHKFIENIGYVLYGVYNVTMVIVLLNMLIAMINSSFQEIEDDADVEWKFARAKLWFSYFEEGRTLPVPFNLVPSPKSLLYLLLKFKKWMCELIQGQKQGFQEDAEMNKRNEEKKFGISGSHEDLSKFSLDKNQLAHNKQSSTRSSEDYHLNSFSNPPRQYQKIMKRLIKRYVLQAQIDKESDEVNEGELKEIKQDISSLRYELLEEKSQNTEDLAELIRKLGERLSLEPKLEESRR
TRPC6 activator = mouse TRPC6 channel activators, primary screen, cell-based, HEK293, membrane potential dye; Short transient receptor potential channel 6 (Mus musculus), Q61143; HEK293-TRPC6 membrane potential dye fluorescence; stronger effect = higher value; B-score at 10 µM; hit rate 0.13% among 310,000;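 active means B-score of the integrated fluorescence ratio above library mean plus 3 SD, and starting fluorescence ratio within library mean plus 5 SD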;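 further: higher score means more depolarization so channel activation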
TRPC4 potent = positive allosteric modulators of TRPC4, primary screen, cell-based, mouse TRPC4beta, HEK293 mu-opioid, Fluo-4 calcium; B-score at 10 µM; hit rate 0.42% among 310,000; DAMGO EC20, Fluo-4 Ca2+ flux; stronger effect = higher value;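 active means B-score of calcium response area above 5 SD of library B-scores, with initial fluorescence ratio within 5 SD of library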;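 further: B-score of integrated fluorescence ratio over time as area under calcium response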
HEK293 TRPC6 ctr = parental HEK293 membrane potential modulation, confirmation, counter-screen for TRPC6 modulator project, cell-based | shares compounds with TRPC6 inh | membrane potential signal change, % at 10 µM | hit rate 51% among 2,400 | membrane potential dye fluorescence;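 active means membrane potential signal moves up or down beyond 5 SD from buffer-only wells, on both duplicate plates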
HEK293 MPD ctr 2 = parental HEK293 nonspecific activity of TRPC6 modulators, second screen; shares compounds with TRPC6 inh; membrane potential dye fluorescence; after compound, maximal acetylcholine stimulation; inhibition, % at 10 µM; hit rate 14% among 2,400;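 active means membrane potential signal drops by more than 5 SD from the mean control signal, in both duplicate plates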;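 further: plate controls were acetylcholine ECmax control wells for no effect and buffer only wells for full effect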
TRPC4/MOR mod = TRPC4 modulation by TRPC6 hit compounds, confirmation, selectivity assay for TRPC6 modulator project, cell-based, HEK293 TRPC4/mu-opioid, membrane potential dye, mouse | shares compounds with TRPC6 inh | membrane potential fluorescence | percent change from control (negative = decrease, positive = increase), % at 10 µM | hit rate 69% among 2,400 | AID 488927, 2010;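 active means membrane potential signal moved up or down beyond 5 SD of buffer control wells, in both duplicate plates, actives on both sides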;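 further: plate controls were assay buffer wells for no effect and DAMGO maximal-effect wells for full effect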
TRPC4/MOR inh 2 = second check of whether TRPC6 modulators also affect mouse TRPC4; inhibition, % at 10 µM; shares compounds with TRPC6 inh; AID 488928; hit rate 55% among 2,400; HEK293 TRPC4/mu-opioid, membrane potential dye fluorescence; stimulated with maximal-effect DAMGO;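 active means drop in membrane potential signal beyond 5 SD of the control wells in both duplicate plates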;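 further: TRPC4 counter screen for TRPC6 hits run under conditions tuned for TRPC6 not TRPC4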
TRPC6 inh conf = mouse TRPC6 channel inhibitors, confirmation, HEK293 cells, membrane potential dye, duplicate. shares compounds with TRPC6 inh. inhibition, % at 10 µM. hit rate 43% among 3,300. AID 488960, 2010. ACh-evoked depolarization;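 active means fluorescence ratio falls more than 5 SD below the full-stimulation control mean, in both duplicate runs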;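 further: integrated fluorescence ratio of peak minus minimum over baseline after agonist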
TRPC6 act conf = mouse TRPC6 channel activators, confirmation, HEK293 cells, membrane potential dye, duplicate | shares compounds with TRPC6 inh | HEK293-TRPC6 membrane potential dye fluorescence, FDSS | activation, % at 10 µM | hit rate 11% among 2,800;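 active means ratio signal rise beyond 5 SD above unstimulated control wells' mean, seen in both duplicate runs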;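 further: plate controls were buffer EC0 wells for no effect and acetylcholine ECmax response for full effect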
An asterisk follows results filed as active.

What do the screens show for `COC(CNC(=O)C1CC(=O)N(CCc2ccccc2)C1)OC` (stereo unspecified)?
TRPC4 agonist: inactive; TRPC4 inh: inactive; TRPC6 inh: inactive; TRPC6 activator: inactive; TRPC4 potent: inactive

How did O=C(CN1CCC(NC(=O)Nc2ccccc2-c2ccccc2)CC1)NCc1ccco1 do in these assays?
TRPC4 agonist: inactive; TRPC4 inh: inactive; TRPC6 inh: inactive; TRPC6 activator: inactive; TRPC4 potent: inactive

How did Cc1cccc(N2CC(O)(c3cccs3)[N+]3=C2CCCC3)c1 (stereo unspecified) do in these assays?
TRPC4 agonist: inactive; TRPC4 inh: inactive; TRPC6 inh: inactive; TRPC6 activator: inactive; TRPC4 potent: inactive

How did CCOc1cc2c(C#N)c(N3CCNCC3)nc(N)c2c(N)n1 do in these assays?
TRPC4 agonist: inactive; TRPC4 inh: inactive; TRPC6 inh: -5.9*; TRPC6 activator: inactive; TRPC4 potent: 12*; HEK293 TRPC6 ctr: -194%*; HEK293 MPD ctr 2: inactive; TRPC4/MOR mod: -25%*; TRPC4/MOR inh 2: inactive; TRPC6 inh conf: 38%*; TRPC6 act conf: inactive

What do the screens show for `O=C1NC(=Nc2ccccc2Cl)S/C1=C\c1cccc([N+](=O)[O-])c1O`?
TRPC4 agonist: inactive; TRPC4 inh: inactive; TRPC6 inh: -6*; TRPC6 activator: inactive; TRPC4 potent: inactive; HEK293 TRPC6 ctr: inactive; HEK293 MPD ctr 2: inactive; TRPC4/MOR mod: -12%*; TRPC4/MOR inh 2: 65%*; TRPC6 inh conf: inactive; TRPC6 act conf: inactive

Results for COc1ccccc1/C=C1\SC(=S)N(NS(=O)(=O)c2ccccc2)C1=O ?
TRPC4 agonist: inactive; TRPC4 inh: inactive; TRPC6 inh: inactive; TRPC6 activator: inactive; TRPC4 potent: inactive

How did CC(C)[C@@H]1CC[C@@H](C)c2c(-c3ccccc3)n[nH]c21 do in these assays?
TRPC4 agonist: inactive; TRPC4 inh: inactive; TRPC6 inh: inactive; TRPC6 activator: inactive; TRPC4 potent: 10*

What do the screens show for `Cc1ccc(S(=O)(=O)/C(C#N)=C/c2c(N3CCN(C)CC3)nc3c(C)cccn3c2=O)cc1`?
TRPC4 agonist: inactive; TRPC4 inh: inactive; TRPC6 inh: -6.8*; TRPC6 activator: inactive; TRPC4 potent: inactive; HEK293 TRPC6 ctr: inactive; HEK293 MPD ctr 2: inactive; TRPC4/MOR mod: -17%*; TRPC4/MOR inh 2: 83%*; TRPC6 inh conf: inactive; TRPC6 act conf: inactive

How did O=C(NNC(=S)NC(=O)c1ccccc1[N+](=O)[O-])c1ccccc1[N+](=O)[O-] do in these assays?
TRPC4 agonist: inactive; TRPC4 inh: inactive; TRPC6 inh: inactive; TRPC6 activator: inactive; TRPC4 potent: inactive

How did Cc1oc(-c2ccccc2)nc1CS(=O)CC(=O)NC1CCCC1 (stereo unspecified) do in these assays?
TRPC4 agonist: inactive; TRPC4 inh: inactive; TRPC6 inh: inactive; TRPC6 activator: inactive; TRPC4 potent: inactive

What do the screens show for `COc1ccc(Br)c(C(=O)NCC2CCCCC2)c1`?
TRPC4 agonist: inactive; TRPC4 inh: inactive; TRPC6 inh: -5.2*; TRPC6 activator: inactive; TRPC4 potent: inactive; HEK293 TRPC6 ctr: inactive; HEK293 MPD ctr 2: inactive; TRPC4/MOR mod: 44%*; TRPC4/MOR inh 2: 54%*; TRPC6 inh conf: inactive

Results for FC(F)(F)c1ccccc1-n1c(-c2ccco2)n[nH]c1=S ?
TRPC4 agonist: inactive; TRPC4 inh: inactive; TRPC6 inh: inactive; TRPC6 activator: inactive; TRPC4 potent: inactive

Results for Cc1cc(NC(=O)CSc2nc3cc(C(=O)NCCCOC(C)C)ccc3c(=O)n2Cc2ccco2)no1 ?
TRPC4 agonist: inactive; TRPC4 inh: inactive; TRPC6 inh: inactive; TRPC6 activator: inactive; TRPC4 potent: inactive

Results for CCN(CC)CCCN(C(=O)Cn1nnc(-c2ccc(OC)c(OC)c2)n1)C(C(=O)NC(C)(C)C)c1ccc(F)cc1 (stereo unspecified) ?
TRPC4 agonist: inactive; TRPC4 inh: inactive; TRPC6 inh: inactive; TRPC6 activator: inactive; TRPC4 potent: inactive

How did O=C1COc2ccc(S(=O)(=O)N3CCN(c4ccccc4F)CC3)cc2N1 do in these assays?
TRPC4 agonist: inactive; TRPC4 inh: inactive; TRPC6 inh: inactive; TRPC6 activator: inactive; TRPC4 potent: inactive

What do the screens show for `COc1cc(-c2nc3ccccn3c2/N=C/c2cc(OC)c(O)cc2Cl)ccc1O`?
TRPC4 agonist: inactive; TRPC4 inh: inactive; TRPC6 inh: -5.8*; TRPC6 activator: inactive; TRPC4 potent: inactive; HEK293 TRPC6 ctr: inactive; HEK293 MPD ctr 2: inactive; TRPC4/MOR mod: -10%*; TRPC4/MOR inh 2: 34%*; TRPC6 inh conf: inactive; TRPC6 act conf: inactive

What do the screens show for `COCCCn1c(=N)c(C(=O)NC2CCCCC2)cc2c(=O)n3ccccc3nc21`?
TRPC4 agonist: inactive; TRPC4 inh: inactive; TRPC6 inh: -6.1*; TRPC6 activator: inactive; TRPC4 potent: inactive; HEK293 TRPC6 ctr: inactive; HEK293 MPD ctr 2: inactive; TRPC4/MOR mod: inactive; TRPC4/MOR inh 2: 49%*; TRPC6 inh conf: 64%*; TRPC6 act conf: inactive

Results for N=c1c(C(=O)NC2CCCCC2)cc2c(=O)n3ccccc3nc2n1Cc1ccccc1 ?
TRPC4 agonist: inactive; TRPC4 inh: inactive; TRPC6 inh: -8*; TRPC6 activator: inactive; TRPC4 potent: inactive; HEK293 TRPC6 ctr: -142%*; HEK293 MPD ctr 2: inactive; TRPC4/MOR mod: -36%*; TRPC4/MOR inh 2: 50%*; TRPC6 inh conf: 46%*; TRPC6 act conf: inactive
